Results published in ChEMBL document CHEMBL1148399, “Total synthesis and antitubulin activity of c10 analogues of cryptophycin-24” (2004).

How the values were obtained:
Type in all cases: functional
[1] = system: MCF7; assay: In vitro cytotoxicity against human MCF-7 cell line; settings: read-out: ED50 (the source's name)
In short: (§1)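 About 2000 cells/well plated in Dulbecco's MEM/F12 with 10% fetal calf serum. At 24 h the medium was replaced with fresh medium holding varying compound concentrations. After 72 h, proliferation was read by sulforhodamine B staining. ED50 is the concentration reducing cell proliferation by 50%.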

[2] = system: NCI/ADR-RES; assay: In vitro cytotoxicity against human MCF-7/Adr breast cancer cell line; settings: read-out: ED50 (the source's name); in short: as §1
[3] = target: Tubulin alpha chain (Sus scrofa) (UniProt P02550); assay: In vitro effective concentration required to reduce the amount of microtubules assembly by tubulin assay
In short: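 Tubulin at 1.5 mg/mL was incubated with varying compound concentrations for 15 min at 37 °C in PEM buffer, pH 6.9 (0.1 M PIPES, 1 mM EGTA, 1 mM MgSO4), with 0.5 mM GTP and 8% DMSO. Microtubules were pelleted by centrifugation for 4 min at 37 °C and 50 000 rpm. Supernatant protein was measured by Bradford, and pellet protein derived from it. ED50 is the concentration reducing microtubules by 50%.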

[4] = system: CCRF-CEM; assay: In vitro cytotoxicity against human CEM cell line; settings: read-out: ED50 (the source's name)
[5] = system: KB; assay: In vitro cytotoxicity against human KB cancer cell line; settings: read-out: ED50 (the source's name)

Chain of Tubulin alpha chain (Sus scrofa) (P02550 whole entry, looked up): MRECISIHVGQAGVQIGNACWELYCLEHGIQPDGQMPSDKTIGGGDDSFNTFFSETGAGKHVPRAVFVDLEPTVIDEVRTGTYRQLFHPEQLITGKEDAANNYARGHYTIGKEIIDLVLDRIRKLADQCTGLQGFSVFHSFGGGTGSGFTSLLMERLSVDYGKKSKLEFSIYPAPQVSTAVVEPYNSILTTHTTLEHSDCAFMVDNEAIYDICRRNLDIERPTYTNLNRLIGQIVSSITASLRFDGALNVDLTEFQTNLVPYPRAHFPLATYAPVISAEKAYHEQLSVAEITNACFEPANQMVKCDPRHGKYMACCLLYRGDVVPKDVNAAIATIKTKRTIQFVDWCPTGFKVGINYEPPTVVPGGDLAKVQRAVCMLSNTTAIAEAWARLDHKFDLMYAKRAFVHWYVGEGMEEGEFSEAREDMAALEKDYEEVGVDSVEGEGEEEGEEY

Row | SMILES | EC50 [1] | EC50 [2] | ED50 [3] | EC50 [4] | EC50 [5]
1 | CC(C)C[C@@H]1OC(=O)CCNC(=O)[C@@H](Cc2ccc(Cl)cc2)NC(=O)/C=C/C[C@@H]([C@H](C)[C@H]2O[C@@H]2c2ccccc2)OC1=O | 0.12 nM | 0.66 nM | 12500 nM | – | –
2 | CC(C)C[C@@H]1OC(=O)CCNC(=O)[C@@H](Cc2cccc(Cl)c2)NC(=O)/C=C/C[C@@H]([C@H](C)[C@H]2O[C@@H]2c2ccccc2)OC1=O | 0.05 nM | 0.58 nM | 7200 nM | – | –
3 | CC(C)C[C@@H]1OC(=O)CCNC(=O)[C@@H](Cc2ccc(Cl)c(Cl)c2)NC(=O)/C=C/C[C@@H]([C@H](C)[C@H]2O[C@@H]2c2ccccc2)OC1=O | 0.08 nM | 3.4 nM | 12600 nM | – | –
4 | COc1ccc(C[C@H]2NC(=O)/C=C/C[C@@H]([C@H](C)[C@H]3O[C@@H]3c3ccccc3)OC(=O)[C@H](CC(C)C)OC(=O)[C@H](C)CNC2=O)cc1Cl [CRYPTOPHYCIN A] | 0.009 nM | 0.018 nM | 3400 nM | – | –
5 | CC(C)C[C@@H]1OC(=O)CCNC(=O)[C@@H](Cc2ccccc2)NC(=O)/C=C/C[C@@H]([C@H](C)[C@H]2O[C@@H]2c2ccccc2)OC1=O | 0.34 nM | 1.57 nM | 13100 nM | – | –
6 | COc1ccc(C[C@H]2NC(=O)/C=C/C[C@@H]([C@H](C)[C@H]3O[C@@H]3c3ccccc3)OC(=O)[C@H](CC(C)C)OC(=O)CCNC2=O)cc1 [ARENASTATIN A] | 0.13 nM | 0.25 nM | 15800 nM | 0.183 nM | 0.005 nM
